Results gathered from unrelated publications.
Target: Eukaryotic elongation factor 2 kinase (EEF2K, Homo sapiens, UniProt O00418)

COc1cc2ncnc(Nc3ccc(Oc4ccccc4)cc3C)c2cc1OC
inhibition (enzyme activity; inhibitor; 1 µM): 2%

CCN1CCC2(CC1)NC(=O)c1c(c3ccc(Cl)c(Cl)c3n1C)C2C#N (racemic)
ΔTm (thermal stability; DSF; 10 µM): 0 °C

CC(C)(C)c1nc(-c2cccc(NS(=O)(=O)c3c(F)cccc3F)c2F)c(-c2ccnc(N)n2)s1
remaining activity (enzyme activity; inhibitor; radiometric; 1 µM): 93%

CC(C)(C)C(=O)c1sc(NC2CCCCC2)nc1N
remaining activity (enzyme activity; inhibitor; 10 µM): 111%

CC(C)c1ccc(NC(=O)c2cccs2)c(-c2nc3ccccc3[nH]c2=O)c1
activity vs control (enzyme activity; inhibitor; 1 µM): 113%

Cn1c2c(c3ccc(Cl)c(Cl)c31)C(C#N)C(C)(C)NC2=O (stereo not shown)
ΔTm (thermal stability; DSF; 10 µM): -0.5 °C

C=CC(=O)Nc1cc(Nc2nccc(Nc3cc(Cl)c(F)cc3C(C)(C)O)n2)c(OC)cc1N1CC[C@@H](N(C)C)C1
inhibition (enzyme activity; inhibitor; 1 µM): 11%

FC(F)(F)Oc1cccc(-c2cnc3ccc(-c4ccncc4)nn23)c1
activity vs control (enzyme activity; inhibitor; radiometric; 1 µM): 99%

Cc1cc(NC(=O)c2cccc3cc(-c4cccc5[nH]nc(N)c45)ccc23)ccc1F
activity vs control (enzyme activity; inhibitor; 0.1 µM): 103%

CCN1CCN(Cc2ccc(NC(=O)c3ccc(C)c(Oc4ccnc5[nH]ccc45)c3)cc2C(F)(F)F)CC1
inhibition (target engagement in cells; inhibitor; chemoproteomics; A-375; 5 µM): -27.8%

Cc1ccc(Nc2nccc(N(C)c3ccc4c(C)n(C)nc4c3)n2)cc1S(N)(=O)=O
inhibition (enzyme activity; inhibitor; 10 µM): -10%

CN1CCC2(CC1)NC(=O)c1c(c3ccc(Cl)c(Cl)c3n1C)C2C#N (racemic)
ΔTm (thermal stability; DSF; 10 µM): -0.1 °C

FC(F)c1nc2ccccc2n1-c1nc(N2CCOCC2)nc(N2CCOCC2)n1
remaining activity (enzyme activity; inhibitor; 10 µM): 96%

N#CC1c2c([nH]c3c(Cl)c(Cl)ccc23)C(=O)NC12CCCCC2 (racemic)
ΔTm (thermal stability; DSF; 10 µM): -0.1 °C

CCN(CC)c1ccc(C2=NNC(=O)CC2C)cc1[N+](=O)[O-] (stereo not shown)
remaining activity (enzyme activity; inhibitor; 10 µM): 95%

CNC(=O)c1cc(Oc2ccc(NC(=O)Nc3ccc(Cl)c(C(F)(F)F)c3)cc2)ccn1
inhibition (enzyme activity; inhibitor; 0.3 µM): -6%
